# Assay outcomes from PubChem BioAssay.
# E coli WT exp: growth inhibitors of E. coli BW25113 wild type; AID 710; growth inhibition, % at 100 µM; hit rate 0.15% among 98,000; OD600 absorbance;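 active means growth inhibition above about 50% at one test dose, limit read from the data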;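 further: growth measured after 20 h incubation at 37 °C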
# PLAP act: activators of human placental alkaline phosphatase | P05187 | purified PLAP enzyme, luminescent substrate read-out; hits give high values | hit rate 1.2% among 96,000 | activation fold at 20 µM | AID 696; in the data active means activation fold above about 2
# Target sequence (P05187 whole entry, looked up): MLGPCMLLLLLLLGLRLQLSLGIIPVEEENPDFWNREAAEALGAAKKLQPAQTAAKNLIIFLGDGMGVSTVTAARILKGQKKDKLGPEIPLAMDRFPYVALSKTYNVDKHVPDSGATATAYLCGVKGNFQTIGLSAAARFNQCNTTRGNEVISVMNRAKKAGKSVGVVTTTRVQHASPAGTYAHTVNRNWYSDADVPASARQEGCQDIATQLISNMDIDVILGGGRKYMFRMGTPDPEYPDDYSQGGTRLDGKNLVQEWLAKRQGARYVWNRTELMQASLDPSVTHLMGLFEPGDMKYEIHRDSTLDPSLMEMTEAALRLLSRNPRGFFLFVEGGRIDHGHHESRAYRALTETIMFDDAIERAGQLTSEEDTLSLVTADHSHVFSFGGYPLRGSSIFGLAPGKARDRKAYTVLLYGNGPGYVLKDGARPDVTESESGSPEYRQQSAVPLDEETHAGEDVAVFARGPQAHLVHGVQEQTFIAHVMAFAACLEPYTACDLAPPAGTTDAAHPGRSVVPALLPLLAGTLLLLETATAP
# PostGolgi yeast: growth inhibition of a yeast mutant, post-Golgi transport screen | inhibition, % at 10 µM | post-Golgi transport phenotypic cell assay | AID 739 | hit rate 0.9% among 98,000;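 further: yeast cells grown in 1536-well plates; yeast grown about 18 h at 30C before absorbance read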
# PostGolgi ctrl: inhibits growth of the yeast control strain; efflux-deficient yeast background strain, growth absorbance A615, 16 h; inhibition, % at 10 µM; hit rate 5% among 98,000; AID 738
# Ecoli tolC: blocks growth of E. coli BW25113 tolC mutant | OD615 | growth inhibition, % at 10 µM (by protocol) | hit rate 2.2% among 65,000 | AID 573;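 active means growth inhibition at or above a cutoff equal to the mean over every tested compound plus 3 SD, cut at about 60% in these data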;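 further: growth measured after 20 h incubation at 37 °C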
#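 Test system: tolC-deleted E. coli BW25113 | Medium: LB with kanamycin 50 µg/mL | Compound dosing: Single concentration, 10 µM final per compound | Schedule: 37 °C, 20 h exposure | Measured by: OD at 615 nm | Evaluation: Percent growth inhibition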
# * hit, by the source's call; · = not tested or not shown. Shown are actives, neighbours in structure and some others; about 7.2% of the full set was active somewhere. Unless noted, no stated cut-off is given here; in the data, active means inhibition above about 30%; inactive means the rest.
SMILES,E coli WT exp,PLAP act,PostGolgi yeast,PostGolgi ctrl,Ecoli tolC
N#Cc1ccc(-n2c(-c3ccccc3)nnc2-c2ccccc2)cc1C#N,-11.0,·,3.7,40.7*,·
O=C(CN1CCCC1)N/N=C/c1ccc(-c2cccc(Cl)c2)o1,13.0,1.5,2.9,9.4,·
CCSc1nnc(NC(=O)C2CCCN(S(=O)(=O)c3cnc[nH]3)C2)s1 (centres undefined),8.0,1,-2.4,16.3,-7.3
NC(=S)N/N=C/c1ccc(-c2ccc(Cl)c(Cl)c2)o1,-4.0,0.9,66.8*,81.3*,·
O=C(Nc1ccncc1)c1cccc(F)c1,5.0,0.8,15.7,32.3*,-11.5
C/C(N)=C(/C#N)C(=O)CSc1nnnn1-c1ccc(C)cc1C,5.0,1.6,13.5,7.6,14.0
CC(=O)c1coc2ccc(OCC(=O)O)cc12,-1.0,·,-0.6,2.8,-25.7
O=C(NCCc1ccc(Cl)cc1)C1CCC(=O)N1Cc1ccc(F)cc1 (centres undefined),5.0,1.7,0.2,-0.6,·
Cc1ccc2c(c1)N(CCC(=O)NCCCOC(C)C)C(=O)C(C)O2 (centres undefined),-2.0,1.2,1.6,10.7,-7.0
COc1cc(OC)cc(-c2nnc(Nc3nc4c(F)cccc4s3)o2)c1,-11.0,2.6*,-3.1,4.7,28.3
Cn1c(Cl)c(/C=N/OC(=O)c2ccc(Cl)cc2)c2ccccc21,-8.0,1,21.8,0.2,·
O=C(CSc1nc(-c2ccncc2)nn1CC(=O)N1CCCCC1)NC1CCCC1,6.0,1,9.2,0.1,7.7
Cc1ccc(-c2nn3c(C)nnc3s2)cc1NCc1c(F)cccc1Cl,-5.0,0.9,33.0*,22.9,17.1
CS(=O)(=O)c1nc(-c2ccc(Br)cc2)cc(-c2ccccc2)c1C#N,-8.0,0.9,9.8,74.1*,·
CCOC(=O)c1cn(-c2nc(-c3ccc(Cl)cc3)cs2)c2c(F)c(N3CC(C)OC(C)C3)c(F)cc2c1=O (centres undefined),-5.0,1,6.1,5.3,·
CN(C)CCCNC(=O)c1ccc(-c2nc(-c3ccc(Cl)cc3)cs2)cc1,37.0,1.5,-0.8,38.5*,·
O=C(/C=C/c1cccc(Cl)c1)c1nc2ccccc2[nH]1,3.0,1.1,100.3*,92.7*,·
CCOc1ccc(Nc2cc(C)nc3nc(C)nn23)cc1,·,·,·,·,-5.6
C=C(C)Cn1c(CCCNC(=O)C(C)(C)C)nc2ccccc21,6.0,·,1.6,3.7,-3.0
COc1ccc(CNC(=O)C(C)OC(=O)c2cccn2C)cc1 (centres undefined),8.0,1.1,0.5,-2.3,-10.0
Cc1ccc(/C=N/n2cnc3sc(-c4ccccc4)cc3c2=O)o1,0.0,0.9,64.8*,1.8,·
Cc1cc(C)nc(/N=C(\N)Nc2ccc(F)c([N+](=O)[O-])c2)n1,9.0,1,-4.8,-2.6,·
O=S(=O)(Nc1ccc(-n2cccc2)cc1)c1ccccc1,3.0,1.1,4.2,33.2*,·
COc1cccc(OCc2cc(/C=N/NC(=O)c3ccn[nH]3)ccc2OC)c1,-3.0,1.5,-0.6,33.4*,·
CCn1c(=O)c(C(=O)Nc2nc3ccccc3[nH]2)c(O)c2ccccc21,1.0,1,104.1*,98.2*,5.7
SMILES,E coli WT exp,PLAP act,PostGolgi yeast,PostGolgi ctrl,Ecoli tolC
O=C(Oc1ccccc1C(=O)N1CCOCC1)c1cccc(Br)c1,2.0,1.2,-6.3,-8.9,-3.2
CC(C)(Cl)C1Cc2cc3ccc(=O)oc3cc2O1 (centres undefined),2.0,0.9,-9.4,7.2,·
O=C(CNCCC1=CCCCC1)Nc1ccccc1N1CCCCC1,10.0,1.5,1.7,27.0,100.0*
OC1(c2cccc(C(F)(F)F)c2)CCN(c2ncnc3c2[nH]c2ccc(F)cc23)CC1,-9.0,1.4,4.0,32.8*,100.0*
O=C(NCCCN1CCCCC1)C1(S(=O)(=O)c2ccc(Cl)cc2)CC1,0.0,1.2,5.7,2.6,-17.4
COc1ccccc1NC(=O)CNC(=O)c1ccccc1C,9.0,1.3,-1.6,-5.8,·
CCSc1c(-c2ccccc2)nc2c(C)cccc2c1C(=O)O,0.0,1.4,-2.1,10.1,·
COc1ccc(C2N=C(c3ccccc3)C(C)(C)N2O)cc1 (centres undefined),4.0,1,16.3,-13.6,·
O=C(Cn1nnc(-c2ccc(S(=O)(=O)N3CCCC3)cc2)n1)NCC1CCCO1 (centres undefined),3.0,1,33.8*,-2.1,-4.0
N#C/C(C(N)=O)=c1/ccc2c(c1)N1C3=C(CCCC3)CC3CCCCC31N=2 (centres undefined),-29.0,1.2,6.4,18.1,17.9
Cc1ccc(C)c(SCC(=O)Nc2nnc(-c3ccccc3)o2)c1,-7.0,1,-2.3,-10.2,99.5*
COC(=O)C1C(O)=C(C=NCC(C)N=CC2=C(O)C(C(=O)OC)C(C)(C)CC2=O)C(=O)CC1(C)C (centres undefined),3.0,2.2*,10.9,4.0,5.2
CCOC(=O)c1c(-c2ccccc2)nc2ccc(C)cn12,11.0,0.9,-36.2,31.3*,·
Nc1nc2ccc(Oc3ccccc3)cc2s1,29.0,1.1,10.4,32.3*,25.8
CC(NC(=O)c1ccccc1NC(=O)CSc1nnnn1C)c1ccccc1 (centres undefined),-3.0,0.9,20.3,32.8*,·
Cc1ccc(-c2cc(C(=O)Nc3c(C)n(C)n(-c4ccccc4)c3=O)[nH]n2)c(O)c1,-10.0,1.4,-15.1,1.6,-9.0
CN(C(=O)CSc1nc2ccccc2n1CCc1ccccc1)C1CCS(=O)(=O)C1 (centres undefined),-7.0,2.3*,-3.4,5.4,12.8
Cc1cccc(C(=O)Nc2ccccc2C(=O)OCc2c(C)noc2C)c1,-10.0,1.1,3.2,14.2,49.1
CC(=O)c1cccc(-n2nnnc2SCC(=O)Nc2cccc(NC(=O)c3ccco3)c2)c1,-9.0,1.5,-0.5,1.6,18.9
CC12CCC(C(=O)NCc3ccc4c(c3)OCO4)(OC1=O)C2(C)C (centres undefined),1.0,0.9,10.3,33.1*,9.3
CCN(Cc1ccccc1)C(c1cc2ccc(C)cc2[nH]c1=O)c1nnnn1CCOC (centres undefined),17.0,1.7,-5.4,-2.1,·
Cn1c(SCC(=O)NCC2CCCO2)nnc1-c1ccc(S(=O)(=O)N2CCCC2)cc1 (centres undefined),3.0,1.1,25.6,27.8,-7.1
Cc1ccc2c(c1)c1c3n2CC(=C2C(=O)OC(C)(C)OC2=O)NC3CCC1 (centres undefined),-1.0,1.4,10.1,51.0*,45.4
Cc1nn(C(=O)c2cc3sccc3[nH]2)c(C)c1C,-6.0,0.9,-6.2,22.2,-2.8
Cc1cc(C)n2[nH]c(=O)c(N=Nc3cccc(Cl)c3)c2n1,2.0,0.8,-5.7,39.2*,·
SMILES,E coli WT exp,PLAP act,PostGolgi yeast,PostGolgi ctrl,Ecoli tolC
O=C(CCc1ccccc1)Nc1nc2n(n1)C(c1ccc(Cl)cc1)CC(=O)N2 (centres undefined),-4.0,1.2,-4.0,46.0*,·
CC(CCc1ccccc1)NC(=O)CN1CCN(Cc2ccccc2)C1=O (centres undefined),-2.0,1,0.2,33.0*,-9.3
Cc1ccc2c(CSc3nc4ccccc4c(=O)n3CCCO)cc(=O)oc2c1,·,·,·,·,25.4
CCCN1Cc2cccc(C(=O)Nc3ccc4c(c3)OCO4)c2C1=O,-5.0,0.8,4.9,8.0,1.2
C=CCn1c(SCC(O)Cn2c3ccccc3c3ccccc32)nnc1-c1ccco1 (centres undefined),-22.0,0.9,-8.2,46.3*,81.2*
Cc1ccc(CNC(=O)CN(C)S(=O)(=O)c2cccc3cccnc23)cc1,4.0,1.5,-7.3,3.8,2.5
NNC(=O)CNC(c1ccccc1)c1cc(Br)ccc1NC(=O)c1ccccc1Br (centres undefined),9.0,1.7,8.2,-2.8,·
O=c1nc2n(c3sc4c(c13)CCC4)Cc1ccccc1-2,·,·,·,·,1.9
